Hits are enriched below; roughly 2.5% of the tested compounds scored in any of these assays.
DYRK1A inh: inhibitors of rat Dyrk1A kinase; hit rate 0.43% among 310,000; inhibition, % at 12.5 µM; Q63470; ADP-Glo luminescence, NFATc1 peptide;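 further: plate controls were vehicle with enzyme for no effect and no enzyme for full effect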
CDK5 p35 inh: inhibitors of human CDK5/p35 kinase. hit rate 0.01% among 330,000. inhibition, % at 10 µM. Recombinant CDK5/p35, ADP-Glo luminescence, 60 min. Q00535+Q15078;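 active means highest replicate inhibition of at least 50% and at least 75% of replicates reaching 50%; inconclusive means only one of the two criteria met; inactive means both criteria failed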;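 further: plate controls were DMSO neutral control for no effect and GW8510 at 10 µM for full effect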
NSD2 inh: blocks human histone methyltransferase NSD2 | NSD2 peptide methylation, AlphaScreen, 120 min | inhibition, % at 12.5 µM | hit rate 0.54% among 310,000
dFosB act-1: enhances mouse delta FosB homodimer DNA binding. hit rate 0.99% among 340,000. P13346. activation, % at 25 µM. purified delta FosB, TAMRA-CDK5 oligo fluorescence polarization; percent of positive-control signal above neutral wells;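 active means mean activation above about 17%, with every replicate also reaching it, limit read from the data, passing the limit was not always enough; inconclusive means only one of the two conditions met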
Target sequence (P13346 whole entry, looked up): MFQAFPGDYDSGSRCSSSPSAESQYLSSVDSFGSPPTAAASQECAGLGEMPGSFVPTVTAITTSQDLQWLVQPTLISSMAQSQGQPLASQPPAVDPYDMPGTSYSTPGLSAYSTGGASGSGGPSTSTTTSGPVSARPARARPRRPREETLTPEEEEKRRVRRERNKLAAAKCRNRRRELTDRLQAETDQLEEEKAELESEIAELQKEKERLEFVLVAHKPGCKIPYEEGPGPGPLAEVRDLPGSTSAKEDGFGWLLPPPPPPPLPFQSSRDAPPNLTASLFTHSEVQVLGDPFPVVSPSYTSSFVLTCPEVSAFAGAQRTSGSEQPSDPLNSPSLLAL
SR-BI uptake up: SR-BI HDL lipid transfer activation; hit rate 0.096% among 320,000; AID 504775; CHO ldlA[mSR-BI] cells, DiI-HDL uptake fluorescence, 3 h; 100 = double the neutral-control signal; activation, % at 12.5 µM;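 active means mean replicate activation of at least 60% and every replicate at or above 60%; inconclusive means mean or all-replicate condition met, but not both; inactive means mean below 60% and not all replicates reaching 60%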;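 further: 0% = median plate neutral-control signal and 100% = twice that signal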
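Test system: SR-BI-overexpressing, LDLR-lacking CHO cells. Measured by: DiI fluorescence, bottom read. Medium: Ham's F12 with 0.5% BSA, HEPES 25 mM, pH 7.4. Timing: 3 h uptake period with compound, 37 °C.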
SR-BI HDL uptake: blocks mouse SR-BI lipid uptake from DiI-HDL | hit rate 0.96% among 320,000 | AID 488896 | ldlA[mSR-BI] CHO cells, DiI-HDL uptake fluorescence, 3 h | inhibition, % at 12.5 µM;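 active means mean replicate inhibition of at least 70% and a set share of replicates each scoring 70 or more; inconclusive means meets just one of the two criteria; inactive means fails both criteria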;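 further: 0% = median of neutral control wells and 100% = median of positive control wells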
dFosB act-2: activators of mouse delta FosB homodimer DNA binding; activation, % at 24.9 µM; shares compounds with dFosB act-1; purified delta FosB, TAMRA-CDK5 oligo fluorescence polarization; normalised: neutral wells 0, positive control 100; 2,400 tested, under 10 active; AID 588690;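 active means highest replicate activation at or above 34% and every replicate reaching that threshold; inconclusive means meets only one of the two criteria; inactive means meets neither criterion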;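 further: higher polarization means more probe DNA bound by delta FosB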
* hit, by the source's call. Unless noted, no stated cut-off is given here; in the data, active means inhibition above about 50%; inactive means the rest.

How did CCCN1C(=O)c2[nH]nc(-c3cc(Cl)c(C)cc3O)c2C1c1ccc(O)c(OC)c1 (stereo unspecified) do in these assays?
DYRK1A inh: 0; CDK5 p35 inh: -6; dFosB act-1: -5

What do the screens show for `Cc1ccc(S(=O)(=O)Nc2nc3ccccc3nc2Nc2cccc(S(=O)(=O)N3CCCC3)c2)cc1`?
DYRK1A inh: -2; CDK5 p35 inh: 2; NSD2 inh: 4; dFosB act-1: -2

What do the screens show for `CCOC(=O)c1[nH]c2c(c1C)C(=O)CC(c1ccco1)C2` (stereo unspecified)?
DYRK1A inh: 2; CDK5 p35 inh: 0; dFosB act-1: -12; SR-BI uptake up: -57; SR-BI HDL uptake: 57

What do the screens show for `Cc1cccc(NC(=O)Cc2nnc(NC(=O)Nc3ccccc3F)s2)c1`?
DYRK1A inh: -4; CDK5 p35 inh: 1; NSD2 inh: -3; dFosB act-1: 40*; SR-BI uptake up: 31; SR-BI HDL uptake: -31; dFosB act-2: 2

Results for CN(C(=O)c1ccc(NC(=O)Cc2ccc(NC(=O)C3CCN(C(=O)CCc4ccccc4)CC3)cc2)cc1)C1CCCC1 ?
DYRK1A inh: -3; CDK5 p35 inh: 0; dFosB act-1: -4; SR-BI uptake up: -15; SR-BI HDL uptake: 15

Results for O=C(Nc1ccc(N2CCOCC2)cc1)c1cccc(S(=O)(=O)N2CCCC2)c1 ?
DYRK1A inh: -6; CDK5 p35 inh: 4; NSD2 inh: 0; dFosB act-1: -8; SR-BI uptake up: -56; SR-BI HDL uptake: 56

Results for CCOc1ccc(-c2c(C(=O)N/N=C/c3sccc3C)nnn2-c2nonc2N)cc1 ?
DYRK1A inh: 7; CDK5 p35 inh: 0; NSD2 inh: 8; dFosB act-1: 22*; SR-BI uptake up: -87; SR-BI HDL uptake: 87*; dFosB act-2: -1

How did O=[N+]([O-])/C(C(Cl)=C(Cl)Cl)=C(/Sc1ccccc1)N1CCCCC1 do in these assays?
DYRK1A inh: 6; CDK5 p35 inh: -1; NSD2 inh: 0; dFosB act-1: -4; SR-BI uptake up: 8; SR-BI HDL uptake: -8

What do the screens show for `CN(C)CCN(C(=O)c1ccc(Br)s1)c1nc2cc3c(cc2s1)OCCO3`?
DYRK1A inh: 1; CDK5 p35 inh: -3; NSD2 inh: 6; dFosB act-1: 19*; SR-BI uptake up: -7; SR-BI HDL uptake: 7; dFosB act-2: 2

What do the screens show for `C=CCN(c1ccccc1)S(=O)(=O)c1ccc2c(c1)NC(=O)C(C)C(=O)N2` (stereo unspecified)?
DYRK1A inh: -10; CDK5 p35 inh: -1; dFosB act-1: 5; SR-BI uptake up: 19; SR-BI HDL uptake: -19

Results for COCCN(C(=O)COc1ccccc1)c1nnc(-c2cccnc2)s1 ?
DYRK1A inh: 2; CDK5 p35 inh: 1; NSD2 inh: -4; dFosB act-1: 32*; SR-BI uptake up: 3; SR-BI HDL uptake: -3; dFosB act-2: 7

Results for O=C(Cn1nc(C(=O)O)c2ccccc2c1=O)Nc1cccc(S(=O)(=O)N2CCCCC2)c1 ?
DYRK1A inh: -3; CDK5 p35 inh: -2; NSD2 inh: -4; dFosB act-1: 28*; SR-BI uptake up: -4; SR-BI HDL uptake: 4; dFosB act-2: 8

Results for CCCCN(CC)CCNC(=O)Cn1cc2c(n1)-c1c(oc(C(=O)N3CCCC3)c1C)CC2 ?
DYRK1A inh: 0; CDK5 p35 inh: 0; NSD2 inh: 18; dFosB act-1: -6; SR-BI uptake up: 9; SR-BI HDL uptake: -9

Results for Cc1ccc(NC(=O)C2CC(=O)n3c(nc4ccccc43)N2)cc1C (stereo unspecified) ?
DYRK1A inh: -2; CDK5 p35 inh: 0; NSD2 inh: 2; dFosB act-1: 31*; SR-BI uptake up: 29; SR-BI HDL uptake: -29; dFosB act-2: -2

Results for Cc1sc(NC(=O)/C=C/C(=O)O)c(C(N)=O)c1-c1ccc(C(C)(C)C)cc1 ?
DYRK1A inh: -1; CDK5 p35 inh: 0; NSD2 inh: 8; dFosB act-1: -4; SR-BI uptake up: 7; SR-BI HDL uptake: -7

How did COCCNC(=O)/C(C#N)=C/c1cc(Br)c(O)c(OC)c1 do in these assays?
DYRK1A inh: 13; CDK5 p35 inh: 0; NSD2 inh: -4; dFosB act-1: -5; SR-BI uptake up: 11; SR-BI HDL uptake: -11

How did CCc1ccc2nc(N(CCCN(C)C)C(=O)c3ccc(S(=O)(=O)N4CCCc5ccccc54)cc3)sc2c1 do in these assays?
DYRK1A inh: 18; CDK5 p35 inh: -2; NSD2 inh: 1; dFosB act-1: 23*; SR-BI uptake up: 12; SR-BI HDL uptake: -12; dFosB act-2: 7

How did CC(C)c1ccc(NC(=O)[C@H](NC(=O)[C@@H]2Cc3ccccc3CN2)c2ccccc2)cc1 do in these assays?
DYRK1A inh: -4; CDK5 p35 inh: 2; NSD2 inh: 1; dFosB act-1: 57*; SR-BI uptake up: -3; SR-BI HDL uptake: 3; dFosB act-2: 5

How did Cc1cc(N/N=C/c2ccccc2Cl)nc(NCc2ccccc2)n1 do in these assays?
DYRK1A inh: -7; CDK5 p35 inh: -2; NSD2 inh: 0; dFosB act-1: 51*; SR-BI uptake up: -14; SR-BI HDL uptake: 14; dFosB act-2: 4

Results for NC(=O)c1nc[nH]c1C(=O)Nc1cccc(NC(=O)c2cccc(C(F)(F)F)c2)c1 ?
DYRK1A inh: 1; CDK5 p35 inh: 2; dFosB act-1: 27*; SR-BI uptake up: -11; SR-BI HDL uptake: 9; dFosB act-2: 7

What do the screens show for `O=C(CSc1nc2ncc(Cl)cc2[nH]1)c1c[nH]c2ccccc12`?
DYRK1A inh: 5; CDK5 p35 inh: 1; NSD2 inh: -3; dFosB act-1: 22*; SR-BI uptake up: -13; SR-BI HDL uptake: 13; dFosB act-2: -4

Results for CCN(c1ccccc1)S(=O)(=O)c1ccc(C(=O)N(CCCN(C)C)c2nc3cc4c(cc3s2)OCO4)cc1 ?
DYRK1A inh: 2; CDK5 p35 inh: 4; NSD2 inh: 12; dFosB act-1: 29*; SR-BI uptake up: 36; SR-BI HDL uptake: -36; dFosB act-2: -3

What do the screens show for `COc1ccc(OC)c2sc(NC(=O)c3cccc(N4C(=O)CCC4=O)c3)nc12`?
DYRK1A inh: 2; CDK5 p35 inh: -2; NSD2 inh: 0; dFosB act-1: 67*; dFosB act-2: 2

How did COc1ccc(C(=O)N=C2SC3CS(=O)(=O)CC3N2Cc2ccccc2)cc1OC (stereo unspecified) do in these assays?
DYRK1A inh: 3; CDK5 p35 inh: 0; NSD2 inh: -1; dFosB act-1: 6; SR-BI uptake up: -28; SR-BI HDL uptake: 28

What do the screens show for `CCC(C)NC(=O)Cn1c(=O)n(CCCC(=O)NCc2ccccc2Cl)c(=O)c2ccccc21` (stereo unspecified)?
DYRK1A inh: 3; CDK5 p35 inh: -4; NSD2 inh: 1; dFosB act-1: 20*; SR-BI uptake up: -5; SR-BI HDL uptake: 5; dFosB act-2: -1

Screening results deposited in PubChem BioAssay by Broad Institute.
